# The list is not random: actives were taken first. Their share in the collection is about 1.2%.
# Runt-SMMHC FRET = Runt domain-CBFb-SMMHC interaction inhibition; Q01196+Q13951; AID 1434; inhibition, % at 20 µM; Cerulean-Runt/Venus-CBFb-SMMHC FRET ratio 530/480, 1 h; 220,000 compounds, 0.74% hits;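 active means mean inhibition across duplicate retests at 20 µM reaching about 50%, limit read from the data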;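 further: 0% = DMSO wells and 100% = wells with excess untagged CBFb-SMMHC; inhibitors lower the FRET ratio by blocking Runt binding to CBFb-SMMHC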
# Target sequence (Q01196 whole entry, looked up, the tested form may be a part): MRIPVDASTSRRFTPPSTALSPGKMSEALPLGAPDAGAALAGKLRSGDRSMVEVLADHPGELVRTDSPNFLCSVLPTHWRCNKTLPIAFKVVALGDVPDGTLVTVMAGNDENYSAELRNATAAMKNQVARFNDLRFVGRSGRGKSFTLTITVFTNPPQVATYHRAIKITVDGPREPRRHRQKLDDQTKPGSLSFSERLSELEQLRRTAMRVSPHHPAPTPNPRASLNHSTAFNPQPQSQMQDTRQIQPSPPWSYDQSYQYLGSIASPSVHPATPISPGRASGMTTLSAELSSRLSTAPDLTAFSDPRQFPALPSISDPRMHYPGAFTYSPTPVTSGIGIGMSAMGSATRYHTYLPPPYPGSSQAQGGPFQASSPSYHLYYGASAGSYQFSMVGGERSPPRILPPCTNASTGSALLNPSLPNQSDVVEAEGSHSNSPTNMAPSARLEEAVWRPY
# Target sequence (Q13951 whole entry, looked up, the tested form may be a part): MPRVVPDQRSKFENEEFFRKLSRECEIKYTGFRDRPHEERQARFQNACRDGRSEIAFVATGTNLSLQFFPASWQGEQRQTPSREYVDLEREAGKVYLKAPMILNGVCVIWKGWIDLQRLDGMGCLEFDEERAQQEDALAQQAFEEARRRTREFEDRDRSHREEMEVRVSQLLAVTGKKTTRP
# Runt-CBFb FRET = inhibitors of human RUNX1 Runt domain binding to CBFb; inhibition, % at 20 µM; Q01196+Q13951; Cerulean-Runt/Venus-CBFb FRET ratio 530/480, 1 h; 220,000 compounds, 0.46% hits;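 active means inhibition over about 50% at 20 µM in the single-dose screen, limit read from the data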;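 further: 0% = DMSO wells and 100% = excess unlabeled CBFb competitor control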
#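 Measured by: fluorescence energy transfer, 422 nm excitation, 530/480 nm emission; Assay system: Cerulean-Runt domain; Medium: Tris pH 7.5 buffer with BSA; Measure: loss of energy transfer signal; Controls: 5 µM unlabeled CBFb as full-inhibition high control; Incubation: protein complex preformed 1 h, compound exposure 1 h, room temperature, dark.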
# RanGTP-Impb inh = inhibitors of RanGTP-importin-beta interaction, primary screen, biochemical, FRET, CFP-Ran, YFP-importin-beta, homogeneous | inhibition, % (no concentration beside the values) | 300,000 compounds, 1.1% hits | AID 2216 | cell-free CFP-Ran/YFP-importin-beta FRET ratio;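 active means more than half of the replicate wells show a fall in the fluorescence ratio signal beyond about 16%, limit read from the data, passing the limit was not always enough; inconclusive means exactly half of the replicate wells pass the set limit; inactive means fewer than half of replicates pass the limit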;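 further: 0% = DMSO wells and 100% = Ran loaded with GDP instead of GTP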
# CaV13 ICDI inh = Primary screen for inhibitors of IQ motif and Ca2+-dependent inactivation inhibitor domain binding in CACNA1D, Förster resonance energy transfer in living cells, … | inhibition, % at 12.3 µM | 340,000 compounds, 0.098% hits | HEK cells, CFP/YFP FRET ICDI-IQ, plate reader, 10 min; percent FRET-ratio fall versus neutral wells;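 active means mean replicate inhibition of at least 30% and at least 1% of replicates passing that level; inconclusive means only one of the two criteria is met; inactive means neither criterion is met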;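 further: 0% = median of the neutral control wells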
# The depositor's hits bear a star; ? = inconclusive; . = not tested or not shown; + = active, no number.
SMILES,Runt-SMMHC FRET,Runt-CBFb FRET,RanGTP-Impb inh,CaV13 ICDI inh
N#CC(C(=O)NCCc1ccccc1)c1nc2ccccc2nc1N1CCOCC1 (centres undefined),-38,-19,?,.
CC1CN=C(N(C(=O)Nc2ccccc2)C(C)c2ccccc2)S1 (centres undefined),-2,2,?,-15
O=C(NNC(=S)Nc1ccccc1)C1CCCCC1,0,1,178*,-5
COC(=O)[C@@]12C[C@@H](CC(=O)N3CCCC3)C(=O)N(Cc3ccc4c(c3)OCO4)C1=CCC(C)(C)C2,.,.,.,-11
Clc1ccsc1-c1ccnc(-n2cccc2)n1,16,40,0,-7
CC(C)(C)c1ccccc1NC(=S)NC1CCCCC1,-3,-2,83*,-20
Nc1cccc2c1C(=O)N(c1ccccc1)C2=O,.,.,8,+
COc1ccc(N2CSC3=C(C#N)C(c4cc(OC)c(OC)cc4OC)CC(=O)N3C2)c(OC)c1 (centres undefined),38,29,0,-3
Cc1ccccc1S(=O)(=O)c1cc(C#N)c(=O)[nH]c1N,134*,87*,6,2
N#Cc1c(-c2ccc(F)cc2)c2c([nH]c1=O)-c1ccccc1OC2,80*,60*,101*,-14
CN1CCc2c(sc(NC(=O)Cc3ccccc3)c2C#N)C1,.,.,164*,120*
CC(C)Sc1nc2ccccc2c(=O)[nH]1,1,0,1,-5
CCOC(=O)C1C(C)=CC(=O)CC1c1ccco1 (centres undefined),-2,1,0,.
CC1(C)CC(=O)C=C(Nc2ccc(F)cc2F)C1,2,-2,35*,-3
NC(=O)c1c(NC(=O)Cc2ccccc2)sc2c1CCN(Cc1ccccc1)C2,.,.,134*,40*
COCCCNC(=O)/C(C#N)=C/c1c(N2CCN(c3cccc(Cl)c3)CC2)nc2c(C)cccn2c1=O,.,.,6,-3
CSCCC1(C(=O)O)NC(c2ccccc2O)C2C(=O)N(C(C)C)C(=O)C21 (centres undefined),-2,-1,0,39*
CCCCCCCCOc1ccc(C2OC34CCCCC3C(C#N)(C#N)C2(C#N)C(=N)O4)cc1 (centres undefined),56*,25,44*,.
COc1ccc(C(=O)Oc2cc(N)n(S(=O)(=O)c3ccccc3)n2)cc1,3,1,-8,97*
CCOC(=O)c1cc2c(ccn2C)n1CC(=O)N1CCCC(C)C1 (centres undefined),-15,23,24*,.
COc1ccc2c(c1O)-c1ccccc1CCN(C)C2,2,2,2,.
Brc1ccc(-c2ccc(/C=N/Nc3nc4ccccc4[nH]3)o2)cc1,63,26,64*,-5
COc1c(S(=O)(=O)n2nc(C)cc2C)ccc(Cl)c1Cl,-1,0,-1,-5
Cc1cc(=O)oc2c(CN3CCCC3)c(O)c(Cl)cc12,.,.,6,-4
Cc1ccc(C2C3=C(CC(C)(C)CC3=O)Nc3[nH]c(=S)[nH]c(=O)c32)cc1 (centres undefined),71*,18,.,-5
SMILES,Runt-SMMHC FRET,Runt-CBFb FRET,RanGTP-Impb inh,CaV13 ICDI inh
Cc1ccc(/C=c2\sc3nc(-c4ccccc4Br)nn3c2=O)o1,1,25,-1,-5
CCn1c(=N)c(S(=O)(=O)c2ccccc2)cc2c(=O)n3ccccc3nc21,90*,21,170*,33*
Cc1cc(/C=N/NC(=O)Cn2c3ccccc3c(=O)c3ccccc32)c(C)n1-c1ccccc1,24,.,94*,-4
CCCCN1C=C(C(=O)OC)C(c2ccccc2C(F)(F)F)C(C(=O)OC)=C1,62*,67*,94*,-3
CCN1CCc2c(sc(NC(=S)NC(=O)c3ccc(Cl)cc3)c2C(N)=O)C1,60*,119*,81*,-1
N=c1c(C(=O)NCC2CCCO2)cc2c(=O)n3ccccc3nc2n1Cc1ccc(F)cc1 (centres undefined),.,.,179*,15
Cc1ccc(NC(=O)Cn2sc3nc(C)cc(C)c3c2=O)c(Cl)c1,51*,-4,-3,-17
O=C(NNc1cc(N2CCOCC2)nc(N2CCOCC2)n1)C12CC3CC(CC(C3)C1)C2,-1,-4,57*,-19
Cc1ccc2nc3c(cc(S(=O)(=O)c4ccccc4)c(=N)n3Cc3ccco3)c(=O)n2c1,92*,19,?,+
COc1ccc2cc(-c3cc(C(=O)OCC(=O)NC4CCS(=O)(=O)C4)c4ccccc4n3)ccc2c1 (centres undefined),79*,-9,24*,-23
CC(=O)OC[C@@H]1CN(Cc2ccccc2)C[C@H](n2cnc3c(N(C)C(C)C)ncnc32)O1,.,.,.,45*
CCCn1nc(NC(=O)C2CCCO2)c2cc3ccc(C)cc3nc21 (centres undefined),29,18,21*,-13
COc1ccc(-n2c(NC(=O)c3ccco3)c(C#N)c3nc4ccccc4nc32)cc1,-3,-2,128*,5
N#Cc1cnn2c3c(cnc12)C(=O)N1CCc2ccccc2C1C3 (centres undefined),86*,92*,?,-4
O=c1oc2ccc(NS(=O)(=O)c3cccc4cccnc34)cc2s1,.,.,-2,-3
COc1ccccc1C1(O)C(=O)Nc2ccccc21 (centres undefined),.,.,9,-19
Clc1ccc(-n2nnnc2-c2cnc3ccccc3c2-c2ccccc2)cc1,5,-3,-1,-20
N#Cc1ccc(NC(=O)COC(=O)CCNS(=O)(=O)c2ccccc2)cc1,-3,1,?,-2
COc1ccc(C(=O)NCCNc2nc3cc(C)c(C)cc3cc2C)cc1,.,.,6,-3
CCOC(=O)c1oc2cccc(OCC(O)CNC(C)C)c2c1C (centres undefined),2,3,-2,-8
Cc1ccccc1NC(=S)N(C)CCc1ccccn1,4,0,-3,-6
CC(C)(C)S(=O)N1C[C@H]2CC(=O)C(CCO)=C2[C@@H]1CCO (some centres undefined),.,.,.,-5
CCCCC(CC)Cn1c2nc3ccccc3nc2c2c(=N)oc(C)nc21 (centres undefined),-5,-2,-1,.
Cc1ccc(S(=O)(=O)N(C)C[C@@H]2Oc3ccc(NC(=O)Cn4cnnn4)cc3C(=O)N([C@@H](C)CO)C[C@H]2C)cc1,.,.,.,-10
N#C/C(=C\c1c(N2CCCCC2)nc2ccccn2c1=O)C(=O)NCc1ccco1,81,65*,1,-18
COc1ccc(-n2nnnc2C(c2cccs2)N2CCN(C/C=C/c3ccccc3)CC2)cc1 (centres undefined),.,.,.,-5
COc1ccc2c(c1)[C@@]1(OCCC=C[C@H]1C)C(=O)N2Cc1ccc(F)cc1,.,.,.,-5
